ChEMBL document CHEMBL1139436, “Quantitative structure-activity relationship of sesquiterpene lactones as inhibitors of the transcription factor NF-kappaB” (J Med Chem, 2004)

Columns and labels:
[1] = target: T1, Nuclear factor NF-kappa-B complex (Homo sapiens) (UniProt Q00653+P19838+Q04206); assay: (§1) Concentration required for complete inhibition of Nuclear factor kappa B DNA binding; format: protein-complex assay
How it was run: (§2)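 Jurkat T cells (RPMI 1640, 10% FCS, penicillin/streptomycin) pretreated 1 h with sesquiterpene lactone, first at 10, 20, 50, 100 μM, then 1–5 μM or 200–300 μM as needed. Stimulated 1 h with 200 U/mL TNF-α. Total extracts (Totex high-salt buffer) analysed by EMSA with ³²P-labeled NF-κB oligonucleotide, 25 min at room temperature. IC100 is the lowest tested level fully blocking binding; intermediate values assigned the higher level. Each experiment reproduced at least once.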

[2] = target: T1, Nuclear factor NF-kappa-B complex (Homo sapiens); assay: as §1; format: protein-complex assay; design: unit not given here; how it was run: as §2

T1 sequence (P19838 whole entry, looked up): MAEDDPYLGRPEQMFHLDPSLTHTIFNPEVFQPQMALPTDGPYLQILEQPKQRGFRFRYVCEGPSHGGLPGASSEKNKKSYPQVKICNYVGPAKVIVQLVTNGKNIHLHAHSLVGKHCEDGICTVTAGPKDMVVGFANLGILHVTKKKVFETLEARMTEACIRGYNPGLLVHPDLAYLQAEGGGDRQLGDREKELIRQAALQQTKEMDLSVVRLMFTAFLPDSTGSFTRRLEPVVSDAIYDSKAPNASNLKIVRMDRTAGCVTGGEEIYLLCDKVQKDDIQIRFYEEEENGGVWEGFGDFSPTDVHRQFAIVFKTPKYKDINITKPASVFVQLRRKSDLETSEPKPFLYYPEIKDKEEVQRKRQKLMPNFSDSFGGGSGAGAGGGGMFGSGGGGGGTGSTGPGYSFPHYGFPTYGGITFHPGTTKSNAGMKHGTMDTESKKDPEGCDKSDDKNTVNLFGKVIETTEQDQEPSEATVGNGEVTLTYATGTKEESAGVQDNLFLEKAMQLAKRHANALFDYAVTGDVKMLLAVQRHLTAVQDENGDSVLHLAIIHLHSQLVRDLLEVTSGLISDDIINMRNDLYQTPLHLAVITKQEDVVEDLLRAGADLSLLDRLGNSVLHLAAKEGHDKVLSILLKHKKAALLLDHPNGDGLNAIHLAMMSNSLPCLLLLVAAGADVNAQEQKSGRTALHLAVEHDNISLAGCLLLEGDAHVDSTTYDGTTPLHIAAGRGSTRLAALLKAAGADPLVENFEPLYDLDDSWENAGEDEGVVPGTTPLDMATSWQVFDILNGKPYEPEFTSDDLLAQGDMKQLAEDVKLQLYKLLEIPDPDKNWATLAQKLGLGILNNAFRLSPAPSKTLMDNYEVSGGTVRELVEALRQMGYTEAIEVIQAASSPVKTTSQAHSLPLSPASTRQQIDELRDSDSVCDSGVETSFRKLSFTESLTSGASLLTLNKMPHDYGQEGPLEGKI
T1 sequence (Q00653 whole entry, looked up): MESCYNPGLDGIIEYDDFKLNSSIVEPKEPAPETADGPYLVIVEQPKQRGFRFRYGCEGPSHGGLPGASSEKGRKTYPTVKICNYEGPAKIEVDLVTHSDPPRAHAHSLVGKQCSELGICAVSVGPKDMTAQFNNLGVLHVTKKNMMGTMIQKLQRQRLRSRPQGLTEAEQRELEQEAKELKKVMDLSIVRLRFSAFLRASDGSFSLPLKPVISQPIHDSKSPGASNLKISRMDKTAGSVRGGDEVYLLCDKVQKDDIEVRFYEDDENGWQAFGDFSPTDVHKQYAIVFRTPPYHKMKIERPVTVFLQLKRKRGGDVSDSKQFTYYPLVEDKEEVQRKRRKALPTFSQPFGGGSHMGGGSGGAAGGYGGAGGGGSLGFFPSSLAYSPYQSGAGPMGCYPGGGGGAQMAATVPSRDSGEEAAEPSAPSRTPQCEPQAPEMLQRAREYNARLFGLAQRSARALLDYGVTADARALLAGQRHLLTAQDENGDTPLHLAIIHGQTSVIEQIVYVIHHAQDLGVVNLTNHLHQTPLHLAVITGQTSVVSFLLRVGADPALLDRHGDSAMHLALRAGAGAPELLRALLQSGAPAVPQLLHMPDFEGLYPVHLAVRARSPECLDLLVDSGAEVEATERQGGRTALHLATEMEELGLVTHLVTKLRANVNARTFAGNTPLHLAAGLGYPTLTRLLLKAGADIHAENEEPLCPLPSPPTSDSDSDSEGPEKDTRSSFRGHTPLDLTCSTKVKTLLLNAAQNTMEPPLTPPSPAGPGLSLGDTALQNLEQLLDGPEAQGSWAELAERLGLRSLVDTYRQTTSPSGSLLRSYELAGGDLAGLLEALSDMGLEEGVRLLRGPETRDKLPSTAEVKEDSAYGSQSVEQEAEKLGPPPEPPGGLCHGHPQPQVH
T1 sequence (Q04206 whole entry, looked up): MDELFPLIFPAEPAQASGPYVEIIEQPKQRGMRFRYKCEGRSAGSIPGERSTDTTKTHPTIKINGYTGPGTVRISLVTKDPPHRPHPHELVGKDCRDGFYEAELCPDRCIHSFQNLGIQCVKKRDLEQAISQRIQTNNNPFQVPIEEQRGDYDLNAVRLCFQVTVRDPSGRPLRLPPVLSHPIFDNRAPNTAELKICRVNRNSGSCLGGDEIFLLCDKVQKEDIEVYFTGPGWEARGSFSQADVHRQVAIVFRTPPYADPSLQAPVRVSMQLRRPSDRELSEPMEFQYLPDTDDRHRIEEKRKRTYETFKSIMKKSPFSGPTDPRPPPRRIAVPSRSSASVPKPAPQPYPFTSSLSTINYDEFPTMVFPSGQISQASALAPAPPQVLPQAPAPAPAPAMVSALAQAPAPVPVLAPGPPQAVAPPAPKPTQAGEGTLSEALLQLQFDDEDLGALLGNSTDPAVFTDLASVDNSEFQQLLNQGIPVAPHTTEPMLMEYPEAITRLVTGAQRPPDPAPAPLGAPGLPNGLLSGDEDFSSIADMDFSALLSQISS

Row | SMILES | IC100 [1] | pIC100 [2]
1 | C=C1C(=O)O[C@@H]2C[C@@H](C)[C@@H]3CCC(=O)[C@@]3(C)C[C@H]12 | 50 µM | 
2 | C=C1C(=O)O[C@H]2C3=C(C(=O)C[C@@H]3C)[C@@H](C)CC[C@@H]12 | 20 µM | -1.3
3 | C=C1C(=O)O[C@]23C[C@H]1CCC(COC(C)=O)=C2C(=O)C=C3C | 100 µM | 
4 | C=C(C)C(=O)O[C@@H]1CC(C)=C2C(=O)C=C(C)[C@@H]2[C@H]2OC(=O)C(=C)[C@@H]21 | 10 µM | -1
5 | C=C1C(=O)O[C@H]2C/C(CO)=C\CC/C(COC(=O)C3(C)CO3)=C\C[C@H]12 (some centres not stated) | 50 µM | -1.69
6 | C=C1C(=O)O[C@@H]2[C@H]3C(C)=CC(=O)C3=C(C)C[C@@H](OC(=O)[C@]3(C)O[C@@H]3C)[C@@H]12 | 20 µM | -1.3
7 | C=C1C(=O)O[C@@H]2C[C@@]3(C)CC(=O)C(OC(C)=O)=C(C)C3C[C@H]12 (some centres not stated) | 100 µM | 
8 | C=C1C(=O)OC2[C@H]3O[C@]3(C)CC/C=C(/C)CC[C@@H]12 (some centres not stated) | 20 µM | 
9 | C=C1C(=O)C=C2[C@H]1C[C@@H]1C(=C)C(=O)O[C@@H]1C[C@@H]2C | 10 µM | -1
10 | C=C1C(=O)O[C@H]2[C@H]1[C@@H](OC(=O)/C(C)=C/C)C/C(C)=C/C(=O)/C=C(/C)[C@@H]2O | 10 µM | -1
11 | C=C(C)C(=O)O[C@H]1[C@H]2C(=C)C(=O)O[C@@H]2/C=C(/C)CC/C=C(/C=O)[C@@H]1O | 10 µM | -1
12 | C=C(C)C(=O)O[C@@H]1C[C@]2(C)CC[C@@](O)(O2)/C(C)=C\[C@H]2OC(=O)C(=C)[C@@H]21 | 50 µM | -1
13 | C=C1C(=O)O[C@@H]2[C@H]3C(C)=CC[C@H]3[C@](C)(O)C[C@H](O)[C@@H]12 | 100 µM | -2
14 | C=C(C)C(=O)OC/C1=C/C[C@@H]2C(=C)C(=O)O[C@H]2C/C(CO)=C\CC1 | 50 µM | -1.3
15 | C=C1C(=O)O[C@@H]2[C@H]3C(C)=CC[C@@H](O)[C@]3(C)CC[C@@H]12 | 100 µM | 
16 | C=C1C(=O)O[C@@H]2/C=C(/CO)C3=CC(=O)[C@@](C)(C[C@H](OC(=O)/C(C)=C/C)[C@@H]12)O3 | 5 µM | -0.69
17 | C=C1C(=O)O[C@@H]2C[C@@H](C)[C@@H]3[C@@H](OC(C)=O)C[C@@H](O)[C@@]3(C)C[C@H]12 | 200 µM | 
18 | C=C1C(=O)O[C@H]2C/C(CO)=C\CC/C(COC(=O)C(C)(C)O)=C\C[C@H]12 | 50 µM | -1.69
19 | C=C(C)C(=O)O[C@@H]1C[C@](C)(O)[C@@H]2C(=O)C=C(C)[C@@H]2[C@H]2OC(=O)C(=C)[C@@H]21 | 50 µM | -1.69
20 | C=C1C(=O)O[C@@H]2[C@H]3C(C)=C(Cl)C(=O)C3=C(C)CC[C@@H]12 | 20 µM | -1.3
21 | C=C(C)C(=O)O[C@H]1C/C(C)=C\[C@@]2(OC)C=C(C)[C@H](O2)[C@H]2OC(=O)C(=C)[C@@H]21 | 10 µM | -1
22 | C=C1[C@@H]2[C@H]3OC(=O)C(=C)[C@@H]3CCC(=C)[C@@H]2C[C@@H]1OC(=O)C=C(C)C | 200 µM | -2.3
23 | C=C1C(=O)O[C@@H]2/C=C(/C)C3=CC(=O)[C@@](C)(C[C@@H](OC(=O)/C(C)=C\C)[C@@H]12)O3 | 5 µM | -0.39
24 | C=C1C(=O)O[C@H]2CC(=C)[C@H](O)CC/C(C)=C/[C@@H](O)[C@H]12 | 50 µM | 

Row | SMILES | IC100 [1] | pIC100 [2]
25 | C=C1C(=O)O[C@H]2[C@H]1CCC(C)=C1C(=O)[C@H]3O[C@@]3(C)[C@@H]12 | 5 µM | -0.69
26 | C=C1C(=O)O[C@H]2C/C(CO)=C\CC/C(COC(=O)C(C)C(C)O)=C\C[C@H]12 (some centres not stated) | 50 µM | -1.69
27 | C=C1C(=O)O[C@H]2C[C@H](C)C3=C(C[C@H]12)[C@@H](C)CC3=O | 20 µM | -1.3
28 | C=C1C(=O)C=C2[C@H]1C[C@@H]1C(=C)C(=O)O[C@H]1C[C@@H]2C | 5 µM | -0.69
29 | C=C1C(=O)O[C@@H]2C[C@H](C)C3=C(C[C@H]12)[C@@H](C)CC3=O | 20 µM | -1.3
30 | C=C1C(=O)O[C@@H]2C[C@@]3(C)[C@H](OC(C)=O)CC[C@](O)(COC(=O)C(C)C)[C@@H]3C[C@H]12 | 100 µM | 
31 | C=C(C)C(=O)O[C@H]1[C@H]2C(=C)C(=O)O[C@@H]2[C@H]2O[C@]2(C)CC/C=C(/C=O)[C@@H]1O | 10 µM | -1
32 | C=C(C)C(=O)O[C@@H]1C[C@@]2(C)OC(=CC2=O)/C(C)=C\[C@H]2OC(=O)C(=C)[C@@H]21 | 10 µM | -1
33 | C=C1C(=O)O[C@@H]2/C=C(/C)CC/C=C(/C)C[C@@H](OC(=O)C=C(CO)CO)[C@@H]12 | 20 µM | -1
34 | C=C1C(=O)O[C@@H]2/C=C(/C)CC/C=C(/C)CC[C@@]12O | 10 µM | -1
35 | C=C(C)C(=O)O[C@H]1/C(C=O)=C\CC/C(COC(C)=O)=C\[C@H]2OC(=O)C(=C)[C@@H]2[C@@H]1O | 5 µM | -0.69
36 | C=C1C(=O)O[C@@H]2/C=C(/COC(=O)CC(C)C)CC/C=C(/CO)C(=O)C[C@@H]12 (stereo in doubt; 3) | 12.5 µM | -1.09
37 | C=C(C)C(=O)O[C@@H]1/C=C(\C=O)CCC[C@@]2(CO2)[C@H](O)[C@H]2OC(=O)C(=C)[C@@H]21 | 5 µM | -1
38 | C=C1C(=O)O[C@@H]2[C@H]3C(C)=CC[C@H]3[C@](C)(O)C[C@H](OC(C)=O)[C@@H]12 | 20 µM | -1.3
39 | C=C(C)C(=O)O[C@H]1[C@H]2C(=C)C(=O)O[C@@H]2[C@@H](O)C(=C)CC/C=C(/C=O)[C@@H]1OC | 50 µM | -1.3
40 | C=C(C)C(=O)O[C@H]1C[C@@]2(C)OC(=CC2=O)C(=C)[C@@H](Cl)[C@H]2OC(=O)C(=C)[C@@H]21 | 5 µM | -0.69
41 | C=C1C(=O)C[C@H]2C(=C)C(=O)O[C@@H]2/C=C(/COC(=O)C(C)C)CC[C@@H]1OC | 25 µM | -1.09
42 | C=C(C)C(=O)O[C@H]1C[C@@]2(C)OC(=CC2=O)C(=C)[C@@H](O)[C@H]2OC(=O)C(=C)[C@@H]21 | 10 µM | -1
43 | C=C(C)C(=O)O[C@@H]1/C=C(/C=O)CCC[C@@]2(CO2)[C@H](O)[C@H]2OC(=O)C(=C)[C@@H]21 | 5 µM | -0.69
44 | C=C1C(=O)O[C@H]2C[C@H](C)C3=CC(=O)[C@H](C)C3C[C@H]12 (some centres not stated) | 20 µM | -1.3
45 | C=C1C(=O)O[C@H]2C/C(CO)=C\CC/C(COC(=O)C(C)CC)=C\C[C@H]12 (some centres not stated) | 50 µM | -1.69
46 | C=C(C)C(=O)O[C@@H]1/C=C(/C=O)[C@H](OC)CCC(=C)[C@H](O)[C@H]2OC(=O)C(=C)[C@@H]21 | 10 µM | -1
47 | C=C1C(=O)O[C@@H]2C[C@H](C)[C@@H]3CC(=O)C(C)=C3C[C@H]12 | 50 µM | 
48 | C=C1C(=O)O[C@@H]2[C@H]3C(C)=CC[C@H](O)[C@]3(C)CC[C@@H]12 | 300 µM | 

Row | SMILES | IC100 [1] | pIC100 [2]
49 | C=C1C(=O)O[C@@H]2/C=C(/C)CC/C=C(/C)CC[C@@H]12 | 50 µM | 
50 | C=C1C[C@@H]2OC(=O)C(=C)[C@H]2[C@H](O)/C=C(\C)CCC1=O | 50 µM | -1.69
51 | C=C1C(=O)O[C@@H]2/C=C(/CO)C3=CC(=O)[C@@](C)(C[C@@H](OC(=O)/C(C)=C/C)[C@@H]12)O3 | 5 µM | -0.69
52 | C=C1C(=O)O[C@@H]2C[C@@]3(C)[C@H](O)CC=C(COC(=O)C(C)C)[C@@H]3C[C@H]12 | 50 µM | 
53 | C=C1C(=O)OC2C[C@@H](C)[C@@H]3C=CC(=O)[C@@]3(C)[C@H](O)[C@H]12 (single isomer, unassigned) | 20 µM | 
54 | C=C1C(=O)O[C@@H]2[C@H]3C(C)=CC(=O)C3=C(C)CC[C@@H]12 | 50 µM | 
55 | C=C1C(=O)C[C@H]2C(=C)C(=O)O[C@@H]2/C=C(/COC(=O)CC(C)C)CC[C@H]1OC | 12.5 µM | -1.09
56 | C=C1C(=O)O[C@H]2C/C(CO)=C\CC/C(COC(=O)C(C)CO)=C\C[C@H]12 (some centres not stated) | 100 µM | -2
57 | C=C1C(=O)O[C@H]2[C@H]1[C@H](OC(=O)[C@@]1(C)O[C@H]1C)[C@@H](OC(C)=O)/C(C(=O)OC)=C\CC[C@@]1(C)O[C@@H]21 | 10 µM | 
58 | C=C1C(=O)O[C@]23C[C@H]1CCC(CO)=C2C(=O)C=C3C | 50 µM | 
59 | C=C1[C@H](O)C[C@@H](O)[C@]2(C)CC[C@H]3C(=C)C(=O)O[C@@H]3[C@@H]12 | 200 µM | 
60 | C=C1[C@H](O)C[C@H](O)[C@]2(C)CC[C@H]3C(=C)C(=O)O[C@@H]3[C@@H]12 | 100 µM | 
61 | C=C1[C@@H]2[C@H]3OC(=O)C(=C)[C@@H]3CCC(=C)[C@@H]2C[C@@H]1OC(C)=O | 100 µM | 
62 | C/C=C(\C)C(=O)O[C@H]1[C@@H]2[C@H](C)C(=O)O[C@@H]2C[C@@H](C)[C@@H]2C=CC(=O)[C@]21C | 100 µM | 
63 | C=C1C(=O)O[C@@H]2C[C@@H](C)[C@@H]3C=CC(=O)[C@@]3(C)[C@@H](O)[C@H]12 | 10 µM | 
64 | C=C1C(=O)O[C@@H]2C[C@@H](C)[C@@H]3C=CC(=O)[C@@]3(C)[C@@H](OC(=O)C(C)C)[C@H]12 | 20 µM | 
65 | C=C(C)C(=O)O[C@H]1[C@@H]2[C@H](C)C(=O)O[C@@H]2C[C@@H](C)[C@@H]2C=CC(=O)[C@]21C | 100 µM | 
66 | CC(=O)O[C@H]1[C@@H]2[C@H](C)C(=O)O[C@@H]2C[C@@H](C)[C@@H]2C=CC(=O)[C@]21C | 200 µM | 
67 | C[C@@H]1C[C@H]2OC(=O)[C@@H](C)[C@H]2[C@H](O)[C@]2(C)C(=O)C=C[C@@H]12 | 200 µM | 
68 | C=C1C(=O)O[C@@H]2[C@@H]3[C@@](C)(CC[C@@H]12)[C@@H](O)C[C@H]1O[C@@]31C | 200 µM | 
69 | C=C1C(=O)O[C@@H]2C[C@@]3(C)[C@H](O)CC[C@](O)(COC(=O)C(C)C)[C@@H]3C[C@H]12 | 200 µM | 
70 | C=C1C(=O)O[C@@H]2C[C@@]3(C)[C@H](O)CC[C@@](O)(COC(=O)C(C)C)[C@@H]3C[C@H]12 | 200 µM | 
